The record followed here is ChEMBL document CHEMBL4808255, “Design, synthesis, and target identification of new hypoxia-inducible factor 1 (HIF-1) inhibitors containing 1-alkyl-1H-pyrazole-3-carboxamide moiety” (Bioorg Med Chem, 2021).

Data set [1] deals with T1, Hypoxia-inducible factor 1-alpha (Homo sapiens, UniProt Q16665). Nature of the data set: Inhibition of hypoxia-induced HIF1 alpha transcriptional activity in human HeLa cells transfected with luciferase reporter containing of HRE assessed as reduction in luciferase activity incubated for 1 hrs under normoxic condition followed by incubation under hypoxic condition for 24 hrs by luciferase reporter gene assay. It is filed as cell-based.

The target in data set [2] is T1, Hypoxia-inducible factor 1-alpha. Nature of the data set: Inhibition of hypoxia-induced HIF1 alpha transcriptional activity in human HeLa cells assessed as HIF1alpha protein level incubated for 1 hrs under normoxic condition followed by incubation under hypoxic condition for 24 hrs by Western blotting analysis. Type of data set: cell-based. As to conditions: time 25.0 hrs.

Data set [3] has as its system HeLa. Nature of the data set: Inhibition of mitochondrial complex V in human HeLa cells assessed as reduction in oxygen consumption rate at 0.1 to 1 uM for 1.5 hrs cells pretreated with FCCP/antimycin A/rotenone by XF mito stress test assay. As to conditions: dose 0.1-1 µM. Type of data set: cell-based. A digest of the protocol: (§1)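 HeLa cells at 80–90% confluency equilibrated 1.5 h at 37 °C without CO₂. OCR recorded at baseline and after sequential injections: compound (0.1, 1, 10 μM) or oligomycin 0.5 μM, then FCCP 0.5 μM, then rotenone/antimycin A (0.5 μM each). Seahorse XF analyzer; n = 6, mean ± SEM.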

The test system of data set [4] is HeLa. Nature of the data set: Inhibition of mitochondrial complex V in human HeLa cells assessed as reduction in oxygen consumption rate at 0.1 to 1 uM for 1.5 hrs by XF mito stress test assay. It is filed as cell-based. The following applies: dose 0.1-1 µM. Summed up: as §1
The next data set has as its system HT-1080. Nature of the data set: Cytotoxicity against human HT-1080 cells assessed as reduction in cell viability incubated for 72 hrs by cell proliferation assay. It is filed as functional, cell-based. The following applies: HT-1080, 72 h. A digest of the protocol: (§2)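 Cells seeded at 1.5 × 10³ per well and grown 24 h, then exposed to solvent or serial dilutions of test compound for 72 h. Viability read with Cell Counting Kit-8. Triplicate wells (n = 3); representative of two independent experiments.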

The target in data set [5] is ATP synthase F(1) complex subunit beta, mitochondrial (Homo sapiens) (UniProt P06576). Nature of the data set: Competitive binding affinity to ATP5B in human HeLa cell mitochondrial fraction in presence of KUSC-5051 by LC-MS/MS analysis. The following applies: Mitochondria. A digest of the protocol: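 HeLa S3 lysate fractionated into debris (1 mg/mL), mitochondrial (0.8 mg/mL) and cytosol (0.6 mg/mL) fractions. Fractions incubated with DMSO or 300 μM competitor, with or without 30 μM photoaffinity probe, 1 h at 37 °C, then UV 365 nm for 30 min. Click labeling, NeutrAvidin enrichment, SDS-PAGE. The ~60 kDa band was trypsin-digested 12 h at 37 °C for LC-MS/MS, with confirmation by anti-ATP5B western blot.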

The target of data set [6] is T1, Hypoxia-inducible factor 1-alpha. Nature of the data set: Inhibition of hypoxia-induced HIF1 alpha transcriptional activity in human HeLa cells assessed as reduction in CA9 mRNA level at 3 uM incubated for 1 hrs under normoxic condition followed by incubation under hypoxic condition for 24 hrs by quantitative RT-PCR analysis. It is filed as cell-based. As to conditions: time 25.0 hrs.

The subject of the next data set is HeLa S3. Nature of the data set: Cytotoxicity against human HeLa S3 cells assessed as reduction in cell viability incubated for 72 hrs by cell proliferation assay. Type of data set: functional, cell-based. The following applies: HeLa S3, 72 h. Summed up: as §2
Data set [7] has as its target ATP synthase F(1) complex catalytic subunit beta, mitochondrial (Bos taurus) (UniProt P00829). Nature of the data set: Inhibition of ATP5B in bovine heart mitochondrial solution assessed as complex V activity at 10 to 100 nM incubated for 2 hrs by spectrophotometry. The following applies: Mitochondria, dose 10-100 nM. A digest of the protocol:
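Complex V activity measured in bovine heart mitochondria solution with ATP synthase. Compound at 10 and 100 nM; DMSO 1.0% vehicle; oligomycin 12.6 μM as positive control. Incubated 2 h at 25 °C, monitoring absorbance at 340 nm for NADH consumption. n = 3; representative of three experiments; Student's t-test.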

For data set [8], the target named is T1, Hypoxia-inducible factor 1-alpha. Description: Inhibition of hypoxia-induced HIF1 alpha transcriptional activity in human HeLa cells assessed as reduction in VEGF mRNA level at 3 uM incubated for 1 hrs under normoxic condition followed by incubation under hypoxic condition for 24 hrs by quantitative RT-PCR analysis. Type of data set: cell-based. The following applies: time 25.0 hrs.

Data set [9] shares this target. Nature of the data set: Inhibition of hypoxia-induced HIF1 alpha transcriptional activity in human HeLa cells at 3 uM incubated for 1 hrs under normoxic condition followed by incubation under hypoxic condition for 24 hrs by quantitative RT-PCR analysis. It is filed as cell-based. As to conditions: time 25.0 hrs.
Data set [10] concerns the target ATP synthase F(1) complex catalytic subunit beta, mitochondrial (Bos taurus) (UniProt P00829). Nature of the data set: Inhibition of ATP5B in bovine heart mitochondrial solution assessed as complex V activity at 12.6 nM incubated for 2 hrs by spectrophotometry. The following applies: Mitochondria. A digest of the protocol: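 Bovine heart mitochondria solution used as the ATP synthase (complex V) source. Compound was incubated 2 h at 25 °C with DMSO at 1.0%. Activity followed as consumption of supplemented NADH by absorbance at 340 nm on a spectrophotometer. Oligomycin was the positive control. n = 3; representative of three independent experiments; Student's t-test.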

Data set [11] is described as follows: Drug localization in mitochondria of human HeLa cells at 1 uM incubated for 3 hrs by MitoTracker Red CMXRos and Hoechst 33342 staining based assay. It is filed as ADME. Summed up:
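HeLa cells exposed 3 h to 1 μM BODIPY-FL fluorescent probe. MitoTracker Red CMXRos (100 nM) and Hoechst 33342 (10 μM) added, then cells fixed and imaged by fluorescence microscopy.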

The structures appear in SMILES notation. Calls of active or inactive are those of the source. The rule behind the calls is not given here.

As to `O=C(Nc1ccccc1O)c1ccn(Cn2cc([N+](=O)[O-])cn2)n1`, in [1], the IC50 is greater than 100 µM. In the case of `CCC(=O)Nc1cnn(Cn2ccc(C(=O)Nc3ccc(C(F)(F)F)cc3)n2)c1`, in [2], the inhibition entry was “Dose-Dependent Effect”. The inhibition entry (in the data set on HeLa [3]; with HeLa [4]; in data set [6]; in data set [7]; in data set [8]; in data set [9]) was “Active” throughout. In addition, the figures for the 50% inhibitory concentration (IC50) (in the data set with HT-1080; in data set [1]; in the data set with HeLa S3) were 0.6 µM, 1.2 µM and 34.5 µM, respectively. Moreover, the outcome in data set [5] was Active.

On to `O=C(Nc1ccc(F)cc1F)c1ccn(Cn2cc([N+](=O)[O-])cn2)n1`, for which the IC50 in data set [1] came out at 81 µM. Turning to `O=C(Nc1ccc(Cl)cc1)c1ccn(Cn2cc([N+](=O)[O-])cn2)n1`, in data set [1], the half-maximal inhibitory concentration (IC50) came out at 20 µM. Take `CC(=O)Nc1cnn(Cn2ccc(C(=O)Nc3ccc(Br)cc3)n2)c1`: the 50% inhibitory concentration (IC50) in data set [1] was determined as 14 µM.

On to `C#CCCCC1(CCC(=O)Nc2cnn(Cn3ccc(C(=O)Nc4ccc(C(F)(F)F)cc4)n3)c2)N=N1`, for which the outcome in [5] was Active.

In the case of `CC(C)c1ccc(NC(=O)c2ccn(Cn3cc([N+](=O)[O-])cn3)n2)cc1`, in data set [1], the IC50 was 21 µM.

For `O=C(Nc1ccc(Br)cc1)c1ccn(Cn2cnc([N+](=O)[O-])c2)n1`, the IC50 in [1] was 58 µM. Still for that read-out and setting: the same measure for `O=C(Nc1ccccc1Br)c1ccn(Cn2cc([N+](=O)[O-])cn2)n1`: 45 µM. For the compound `O=C(Cc1ccccc1)Nc1cnn(Cn2ccc(C(=O)Nc3ccc(C(F)(F)F)cc3)n2)c1`, the IC50 in data set [1] came out at 1.4 µM. Regarding `O=C(Nc1ccccc1)c1ccn(Cn2cc([N+](=O)[O-])cn2)n1`, in data set [1], the IC50 was greater than 100 µM. For the compound `CC[C@@H]1/C=C/C=C/C[C@H](C)[C@@H](O)[C@](C)(O)C(=O)[C@H](C)[C@@H](O)[C@H](C)C(=O)[C@H](C)[C@@H](O)[C@H](C)/C=C/C(=O)O[C@H]2[C@@H](C)[C@@H](CC1)O[C@@]1(CC[C@@H](C)[C@@H](C[C@@H](C)O)O1)[C@@H]2C`, the IC50 in the data set with HT-1080 was less than 0.1 µM; in the data set on HeLa S3, 5.3 µM. Besides, in data set [10], the inhibition entry was “Active”.

On to `COc1ccc(NC(=O)c2ccn(Cn3cc([N+](=O)[O-])cn3)n2)cc1`, for which, in [1], the half-inhibitory concentration (IC50) is greater than 100 µM.

`CCCNc1cnn(Cn2ccc(C(=O)Nc3ccc(C(F)(F)F)cc3)n2)c1`: in data set [1], the IC50 came out at 1.2 µM.

Regarding `O=C(Nc1ccc(Br)cc1)c1ccn(Cn2ccnc2)n1`, the IC50 in data set [1] stood at 34 µM.

As for `CC(=O)Nc1cnn(Cn2ccc(C(=O)Nc3ccc(C(F)(F)F)cc3)n2)c1`, the IC50 in data set [1] stood at 5.5 µM. Same read-out and setting: the same measure for `O=C(Nc1ccc(C(F)(F)F)cc1)c1ccn(Cn2cc([N+](=O)[O-])cn2)n1`: 18 µM; for `O=C(Nc1ccc(Br)cc1)c1ccn(Cn2cccn2)n1`: 66 µM. The same measure, in the same setting: the result for `CCCC(=O)Nc1cnn(Cn2ccc(C(=O)Nc3ccc(C(F)(F)F)cc3)n2)c1` reads 1.8 µM; that for `CC(C)C(=O)Nc1cnn(Cn2ccc(C(=O)Nc3ccc(C(F)(F)F)cc3)n2)c1`, 6.9 µM; that for `O=C(Nc1cccc(C(F)(F)F)c1)c1ccn(Cn2cc([N+](=O)[O-])cn2)n1`, 33 µM.

As to `Nc1cnn(Cn2ccc(C(=O)Nc3ccc(Br)cc3)n2)c1`, in [1], the half-maximal inhibitory concentration (IC50) amounted to 20 µM. In the case of `Cc1cc(C)n2c1C=C1C=C(CCC(=O)Nc3cnn(Cn4ccc(C(=O)Nc5ccc(C(F)(F)F)cc5)n4)c3)C=[N+]1[B-]2(F)F`, the Drug uptake result in [11] is listed as “Active”. `O=C(Nc1cccc(Br)c1)c1ccn(Cn2cc([N+](=O)[O-])cn2)n1`: the IC50 in [1] amounted to 35 µM. Still for that read-out and setting: the same measure for `O=C(Nc1ccc(Cl)cc1Cl)c1ccn(Cn2cc([N+](=O)[O-])cn2)n1`: 35 µM; for `O=C(Nc1ccc(F)cc1)c1ccn(Cn2cc([N+](=O)[O-])cn2)n1`: 28 µM. Still for that read-out and setting: the result for `O=C(Nc1ccc(Br)cc1)c1ccn(Cn2ccc([N+](=O)[O-])c2)n1` reads 27 µM. The same measure, in the same setting: the same measure for `O=C(Nc1ccc(Cl)c(Cl)c1)c1ccn(Cn2cc([N+](=O)[O-])cn2)n1`: 13 µM; for `O=C(Nc1ccc(Br)cc1)c1ccn(Cn2cc([N+](=O)[O-])cn2)n1`: 18 µM.
